Measured values published in ChEMBL document CHEMBL1125686, “(Benzoylphenyl)piperidines: a new class of immunomodulators” (1991).

Key:
Type in all cases: functional
Mus musculus [1] = test: Maximal proliferation induced in the presence of the mitogen-Concanavalin A (stimulated blastogenesis) in mice cells dosed at 5 ug/mL; design: unit not given here
Summary of the method: (§1)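 Splenocytes from female DBA/2 mice, 6–9 weeks old; red cells lysed with cold 0.17 M NH₄Cl. Cells plated at 5 × 10⁶ cells/mL in RPMI 1640 with 5% FCS, with compound (5–80 μg/mL range) and Con A, PWM or PHA at a batch-optimized concentration. Cultured 72 h at 37 °C, 5% CO₂, with [³H]thymidine for the final 24 h, read by scintillation. Triplicate wells; mean ± SD of three cultures.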

Mus musculus [2] = species on record: Mus musculus; test: Maximal proliferation induced in the presence of the mitogen-PWM ( stimulated blastogenesis) in Mice cells at a dose of 80 ug/mL; design: unit not given here; summary of the method: as §1
Mus musculus [3] = test: Proliferation induced by the mitogen alone-Concanavalin A (control blastogenesis), in mice cells dosed at 5 ug/mL; design: unit not given here; summary of the method: as §1
Mus musculus [4] = species on record: Mus musculus; test: Proliferation induced by the mitogen alone-PWM (control blastogenesis), in Mice cells at a dose of 80 ug/mL; design: unit not given here
Summary of the method: (§2)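 Splenocytes from female DBA/2 mice aged 6–9 weeks, red cells lysed with cold 0.17 M NH4Cl, cultured at 5 × 10⁶ cells/mL in RPMI 1640 with 5% FCS. Pokeweed mitogen added at a batch-adjusted optimal level, 72 h at 37 °C, 5% CO2. [³H]thymidine pulse for the final 24 h, then scintillation counting. Triplicates; mean ± SD of three cultures.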

Mus musculus [5] = species on record: Mus musculus; test: Maximal proliferation induced in the presence of the mitogen-PWM ( stimulated blastogenesis) in Mice cells at a dose of 40 ug/mL; design: unit not given here; summary of the method: as §1
Mus musculus [6] = test: […] induction of Thyl+ antigen expression on murine bone marrow cells at the concentration of 2.9 uM(Fraction A).(Control group)
Summary of the method: (§3)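 Bone marrow from female C57 BL/6 mice, 5–8 weeks old, separated on a discontinuous BSA gradient. Fraction A (lowest density) and fraction B (next lowest) resuspended at 10⁶ cells/mL in HBSS with 5% BSA. Cells incubated 24 h with one compound concentration, then stained directly with FITC anti-Thy1 and counted by epifluorescence microscopy. % Thy1⁺ cells recorded for treated and control cultures.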

Mus musculus [7] = test: […] induction of Thyl+ antigen expression on murine bone marrow cells at the concentration of 2.9 uM(Fraction A).(treated); summary of the method: as §3
Mus musculus [8] = test: […] induction of Thyl+ antigen expression on murine bone marrow cells at the concentration of 2.9 uM(Fraction B).(Control group); summary of the method: as §3
Mus musculus [9] = test: […] induction of Thyl+ antigen expression on murine bone marrow cells at the concentration of 2.9 uM(Fraction B).(treated); summary of the method: as §3
Mus musculus [10] = species on record: Mus musculus; test: Proliferation induced by the mitogen alone-PWM (control blastogenesis), in Mice cells at a dose of 40 ug/mL; design: unit not given here; summary of the method: as §2
Mus musculus [11] = test: […] induction of Thyl+ antigen expression on murine bone marrow cells at the concentration of 2.6 uM(Fraction A).(Control group); summary of the method: as §3
Mus musculus [12] = test: […] induction of Thyl+ antigen expression on murine bone marrow cells at the concentration of 2.6 uM(Fraction A).(treated); summary of the method: as §3
Mus musculus [13] = test: […] induction of Thyl+ antigen expression on murine bone marrow cells at the concentration of 2.6 uM(Fraction B).(Control group); summary of the method: as §3
Mus musculus [14] = test: […] induction of Thyl+ antigen expression on murine bone marrow cells at the concentration of 2.6 uM(Fraction B).(treated); summary of the method: as §3
Mus musculus [15] = species on record: Mus musculus; test: Proliferation induced by the mitogen alone-PHA (control blastogenesis), in Mice cells at a dose of 7.5 ug/mL; summary of the method: as §1
Mus musculus [16] = species on record: Mus musculus; test: Maximal proliferation induced by the test compound in the presence of the mitogen-PHA ( stimulated blastogenesis) in Mice cells at a dose of 7.5 ug/mL; summary of the method: as §1
Mus musculus [17] = test: […] induction of Thyl+ antigen expression on murine bone marrow cells at the concentration of 2.7 uM(Fraction A).(Control group); summary of the method: as §3
Mus musculus [18] = test: […] induction of Thyl+ antigen expression on murine bone marrow cells at the concentration of 2.7 uM(Fraction A).(treated); summary of the method: as §3
Mus musculus [19] = test: […] induction of Thyl+ antigen expression on murine bone marrow cells at the concentration of 2.7 uM(Fraction B).(Control group); summary of the method: as §3
Mus musculus [20] = test: […] induction of Thyl+ antigen expression on murine bone marrow cells at the concentration of 2.7 uM(Fraction B).(treated); summary of the method: as §3
Mus musculus [21] = test: […] induction of Thyl+ antigen expression on murine bone marrow cells at the concentration of 7 uM(Fraction A).(Control group); summary of the method: as §3
Mus musculus [22] = test: […] induction of Thyl+ antigen expression on murine bone marrow cells at the concentration of 7 uM(Fraction A).(treated)); summary of the method: as §3
Mus musculus [23] = test: […] induction of Thyl+ antigen expression on murine bone marrow cells at the concentration of 7 uM(Fraction B).(Control group); summary of the method: as §3
Mus musculus [24] = test: […] induction of Thyl+ antigen expression on murine bone marrow cells at the concentration of 7 uM(Fraction B).(treated); summary of the method: as §3
Mus musculus [25] = species on record: Mus musculus; test: Maximal proliferation induced by the test compound in the presence of the mitogen-PHA ( stimulated blastogenesis) in Mice cells at a dose of 10 ug/mL; summary of the method: as §1
Mus musculus [26] = species on record: Mus musculus; test: Proliferation induced by the mitogen alone-PHA (control blastogenesis), in Mice cells at a dose of 10 ug/mL; summary of the method: as §1
Mus musculus [27] = test: Percent of Thyl+ positive cells / spleen x 10 e6 in nude mice (in vivo)
Summary of the method: (§4)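 Female nu/nu mice, 6–9 weeks old, dosed by gastric tube in 0.2 mL 2% arabic gum with 0.1% Tween-80; controls received vehicle only. Spleens taken 24 h later and splenocytes prepared. Thy1⁺ cells counted by direct FITC anti-Thy1 staining under epifluorescence. Five animals per group, mean ± SD.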

Mus musculus [28] = test: Percent of Thyl+ positive cells, in nude mice (in vivo); summary of the method: as §4
Mus musculus [29] = test: Percent of restoration in nude mice (in vivo); summary of the method: as §4
Mus musculus [30] = test: Percent of restoration of T- cell markers in nude mice (in vivo); summary of the method: as §4
Mus musculus [31] = test: […] induction of Thyl+ antigen expression on murine bone marrow cells (Fraction A).(Control group); summary of the method: as §3
Mus musculus [32] = test: […] induction of Thyl+ antigen expression on murine bone marrow cells (Fraction A).(Treated); summary of the method: as §3
Mus musculus [33] = test: […] induction of Thyl+ antigen expression on murine bone marrow cells (Fraction B).(Control group); summary of the method: as §3
Mus musculus [34] = test: […] induction of Thyl+ antigen expression on murine bone marrow cells (Fraction B).(Treated); summary of the method: as §3

In the case of Cc1ccc(C(=O)c2cc(N)ccc2N2CCC(C)CC2)c(C)c1, the Proliferative response (Mus musculus [1]) is reported as 250, the Proliferative response (Mus musculus [2]) is reported as 61.5 and the Proliferative response (Mus musculus [3]) is reported as 279.6. It also gave a Proliferative response (Mus musculus [4]) of 68.8.

With CC1CCN(c2ccc(N)cc2C(=O)c2ccc(F)cc2)CC1 the Proliferative response (Mus musculus [1]) was 165.6, the Proliferative response (Mus musculus [2]) was 69.9 and the Proliferative response (Mus musculus [3]) was 268.2. It also gave a Proliferative response (Mus musculus [4]) of 72.2.

CC1CCN(c2ccc(N)cc2C(=O)c2ccc(Cl)cc2)CC1C (stereo not drawn) gave a Proliferative response (Mus musculus [1]) of 50.2, a Proliferative response (Mus musculus [5]) of 75.8 and a Proliferative response (Mus musculus [3]) of 48.6. For the same compound, the Differentiation (Mus musculus [6]) was 6.1%, the Differentiation (Mus musculus [7]) was 8.8% and the Differentiation (Mus musculus [8]) was 6.1%. For the same compound, the Differentiation (Mus musculus [9]) was 3% and the Proliferative response (Mus musculus [10]) was 67.3.

Compound CC1CCCN(c2ccc(N)cc2C(=O)c2ccc(Cl)cc2)C1 (stereo not drawn) has a Differentiation (Mus musculus [11]) of 5%, a Differentiation (Mus musculus [12]) of 6.7% and a Differentiation (Mus musculus [13]) of 3.8%. The Differentiation (Mus musculus [14]) was 5%, the Proliferative response (Mus musculus [1]) was 141.6 and the Proliferative response (Mus musculus [2]) was 45. For the same compound, the Proliferative response (Mus musculus [3]) was 124.4 and the Proliferative response (Mus musculus [4]) was 41.3.

CC1CCN(c2ccc(Cl)cc2C(=O)c2ccc(Cl)cc2)CC1 gave a Proliferative response (Mus musculus [15]) of 14.6, a Proliferative response (Mus musculus [1]) of 68.7 and a Proliferative response (Mus musculus [16]) of 8.2. It also gave a Proliferative response (Mus musculus [3]) of 55.6.

CC1CCCCN1c1ccc(N)cc1C(=O)c1ccc(Cl)cc1 (stereo not drawn) gave a Differentiation (Mus musculus [17]) of 5.6%, a Differentiation (Mus musculus [18]) of 6% and a Proliferative response (Mus musculus [1]) of 295. The Proliferative response (Mus musculus [5]) was 58.1, the Proliferative response (Mus musculus [3]) was 131.5 and the Differentiation (Mus musculus [19]) was 5%. The Differentiation (Mus musculus [20]) was 4.4% and the Proliferative response (Mus musculus [10]) was 55.8.

CC1CCN(c2ccc(N)cc2C(=O)c2ccc(Cl)c(Cl)c2)CC1 gave a Proliferative response (Mus musculus [1]) of 151.5, a Proliferative response (Mus musculus [2]) of 64.4 and a Proliferative response (Mus musculus [3]) of 136.6. It also gave a Proliferative response (Mus musculus [4]) of 48.4.

Work on CC1CCN(c2ccc(N)cc2C(=O)c2ccc(Cl)cc2)CC1 yielded a Differentiation (Mus musculus [21]) of 5.6%, a Differentiation (Mus musculus [22]) of 11.5% and a Differentiation (Mus musculus [23]) of 5%. It also gave a Differentiation (Mus musculus [24]) of 11.4%, a Proliferative response (Mus musculus [1]) of 269.5 and a Proliferative response (Mus musculus [25]) of 43.5. It also gave a Proliferative response (Mus musculus [5]) of 101.9, a Proliferative response (Mus musculus [3]) of 194.5 and a Proliferative response (Mus musculus [10]) of 36.5. It also gave a Proliferative response (Mus musculus [26]) of 12.8, a Thylpositive cells/spleen (Mus musculus [27]) of 6.65e+06 cells/spleen and a Thylpositive cells (Mus musculus [28]) of 6.9%. For the same compound, the Restoration (Mus musculus [29]) was 24.5% and the Restoration (Mus musculus [30]) was 14.3%.

For “H-CSDAAVDVSSEITVKDLKEKKEVVEEAE-OH [THYMOSIN]”, the Differentiation (Mus musculus [31]) was 10.8%, the Differentiation (Mus musculus [32]) was 21.9% and the Differentiation (Mus musculus [33]) was 6.3%. The Differentiation (Mus musculus [34]) was 9.4%.
